# GSK3A inh – blockers of GSK3A enzyme activity – biochemical, luminescence, cell-free homogeneous, HTS, primary screen; inhibition, % at 10 µM; 0.1% of 320,000 active; GSK-3 alpha kinase, ADP-Glo luminescence, 60 min; Glycogen synthase kinase-3 alpha (Homo sapiens), P49840;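 active = more than half of replicates show inhibition above 20%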;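 note: GST-tagged GSK-3 alpha with peptide substrate and 25 µM ATP; 0% = DMSO neutral wells and 100% = GW8510 positive control wells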
# Target sequence (P49840 whole entry, looked up): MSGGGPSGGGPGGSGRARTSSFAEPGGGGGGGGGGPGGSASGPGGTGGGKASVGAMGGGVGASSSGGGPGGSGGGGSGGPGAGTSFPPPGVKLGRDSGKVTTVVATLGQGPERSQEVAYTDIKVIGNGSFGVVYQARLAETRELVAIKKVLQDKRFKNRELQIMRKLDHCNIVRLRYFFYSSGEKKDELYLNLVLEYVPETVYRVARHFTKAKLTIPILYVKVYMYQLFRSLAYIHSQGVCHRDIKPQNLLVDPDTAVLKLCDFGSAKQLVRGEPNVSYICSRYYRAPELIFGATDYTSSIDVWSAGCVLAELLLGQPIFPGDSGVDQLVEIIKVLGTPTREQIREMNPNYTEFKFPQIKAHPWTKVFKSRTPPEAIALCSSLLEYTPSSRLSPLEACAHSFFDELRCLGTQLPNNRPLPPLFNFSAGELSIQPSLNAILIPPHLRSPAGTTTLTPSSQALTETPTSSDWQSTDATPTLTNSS
# STK33 inh – inhibitors of purified STK33 kinase, primary screen, biochemical, ADP-Glo luminescence, homogeneous, cell-free; Serine/threonine-protein kinase 33 (Homo sapiens), Q9BYT3; MBP phosphorylation; inhibition, % at 10 µM; 0.073% of 320,000 active;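 active = inhibition at or above 25%, using the most active replicate where run in duplicate; inactive = inhibition below 25%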
# CDK5 inh – inhibitors of human CDK5/p35 kinase, primary screen, biochemical, single concentration | Cyclin-dependent kinase 5 (Homo sapiens) + Cyclin-dependent kinase 5 activator 1 (Homo … | Recombinant CDK5/p35, ADP-Glo luminescence, 60 min | inhibition, % at 10 µM | 0.01% of 330,000 active;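 active = highest replicate inhibition of at least 50% and at least 75% of replicates reaching 50%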;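 note: plate controls were DMSO neutral control for no effect and GW8510 at 10 µM for full effect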
# GSK3beta inhib – human GSK3beta kinase inhibitors, primary screen, biochemical, cell-free homogeneous, HTS | Glycogen synthase kinase-3 beta (Homo sapiens), P49841 | GST-GSK3beta kinase, ADP-Glo luminescence, 60 min; active compounds read low | activity score (negative = inhibition), % at 10 µM | 0.038% of 300,000 active;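 active = more than half of replicate wells score below -50%, meaning over 50% inhibition versus plate controls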;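 note: 0% = median DMSO wells and -100% = median GW8510 positive control wells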
#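 Test system: GST-fused GSK3beta enzyme, cell-free | Quantity: 1.6 ng GST-GSK3beta enzyme per well | Reagent: 25 µM ATP with peptide substrate | Schedule: 60 min enzyme reaction, room temperature | Signal: Luminescent ADP-Glo measurement of ADP formed | Read-out basis: Score relative to plate controls | Control set: DMSO and 20 µM GW8510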
# Dyrk1A ADPGlo – rat Dyrk1A kinase inhibitors, primary screen, biochemical, single point, plate reader | ADP-Glo luminescence, NFATc1 peptide | inhibition, % at 12.5 µM | 0.43% of 310,000 active | AID 504441, 2011; in the data active = inhibition above about 50%;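 note: plate controls were vehicle with enzyme for no effect and no enzyme for full effect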
# ADP-Glo artifact – ADP-Glo luciferase interference without Dyrk1A, dose response, artefact control for Dyrk1A inhibitor project, biochemical, luminescence, cherry-pick, set 02; AC50, µM (top dose mostly 12 µM), inactives show at the top dose activity change, negative = inhibition; ADP-Glo luciferase artifact assay, no Dyrk1A; 1,300 tested, under 10 active; shares compounds with Dyrk1A ADPGlo; AID 588348, 2011;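 active = fitted half-maximal dose AC50 no more than ten times the top valid tested dose, with luminescence dropping as dose rises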
# * hit, by the source's call; · = no result given. Many of the other results were omitted from the sample, so hits are more common in it than they were.
SMILES,GSK3A inh,STK33 inh,CDK5 inh,GSK3beta inhib,Dyrk1A ADPGlo,ADP-Glo artifact
CN(c1ccccc1C(=O)Nc1cccc(Br)c1)S(=O)(=O)c1ccccc1,-2,0,2,3,3,·
O=[N+]([O-])c1ccc2c(c1)C(=NO)c1cc(F)ccc1-2,·,·,4,·,68*,12%
S=c1[nH]c2ccccc2n2c(=S)[nH]nc12,7,3,4,0,56*,7%
O=C1c2ccccc2N2C(=O)c3ccccc3[C@H]2N1c1ccccc1,4,0,1,-1,1,·
O=C(NN1C(=O)/C(=C\c2ccc(O)c([N+](=O)[O-])c2)SC1=S)c1ccccc1Cl,-5,0,1,6,79*,5%
COc1ccc(C(=O)N[C@H](C(=O)OCCCOC(=O)[C@@H](NC(=O)c2ccc(OC)cc2)C(C)C)C(C)C)cc1,·,·,0,·,10,·
CCOC(=O)CSC1=NC(=O)/C(=C\c2ccc(OC(C)=O)cc2)S1,13,12,-1,-13,86*,9%
COc1ccc(OC)c(C2CC(=O)Nc3n[nH]c(-c4ccccc4)c32)c1 (centres undefined),18,1,1,-7,3,·
COC1(OC)N=C(N)C2(C#N)C(c3ccc(F)cc3)C12C#N (centres undefined),1,-2,-4,1,13,·
COc1cc2[nH]c(=O)c(C(=O)NCc3ccccc3Cl)c(O)c2cc1OC,7,-6,1,-2,8,·
CC1Cc2ccccc2N1c1ncnc2nc[nH]c12 (centres undefined),47,14,9,1,72*,8%
CCn1c2ccccc2c2nc3cc(C(=O)O)ccc3nc21,·,·,0,·,62*,10%
COc1ccc(C(=O)NCc2nnc(SCC(=O)Nc3nc4ccc(C)cc4s3)o2)cc1OC,-2,-1,1,-3,1,·
CC(=O)Nc1ccc(Oc2cc(NC(C)=O)cc([N+](=O)[O-])c2)cc1,-6,1,1,-1,0,·
CC(=O)NC(CC(=O)Nc1nc(C)cs1)c1ccccc1 (centres undefined),-6,-1,0,4,0,·
O=c1c2c(O)cc(O)cc2oc2ccc(O)c(O[C@@H]3O[C@H](CO)[C@@H](O)[C@H](O)[C@H]3O[C@H]3O[C@H](CO)[C@@H](O)[C@H](O)[C@H]3O)c12,19,4,3,·,79*,10%
CCNc1nc(N)nc(-c2cc(Cl)ccc2O)n1,72*,75*,35,-73*,67*,6%
CC(C)NC(=O)Nc1cccc2c1O[C@H](CN(C)C(=O)NC1CCCCC1)[C@H](C)CN([C@H](C)CO)C2=O,2,-1,-1,·,51*,9%
Fc1cccc(/C=N/Nc2ncnc3nc[nH]c23)c1,68*,0,31,-44,73*,1%
COc1ccccc1NC(=S)N/N=C/c1ccc(O)cc1,8,5,4,-1,51*,11%
CCC[C@H](CN[C@@H](CNC)[C@H](C)CC)NCCc1cc(C(F)(F)F)cc(C(F)(F)F)c1,7,1,1,-4,9,·
C[C@H](OC(=O)NCc1ccc(C(F)(F)F)cc1)[C@@H]1O[C@@]2(C)CCC[C@@H]1O2,0,0,4,·,16,·
COc1cccc(OCCOc2ccc(/C=C3/SC(=S)NC3=O)cc2)c1,-2,0,1,-21,5,·
O=c1[nH]c(/C=C2\C=Nc3ccccc32)c(O)n1Cc1ccccc1F,-1,-2,-1,0,1,·
C/C(=N\NC(=O)CCCOc1ccc(Cl)cc1C)c1ccc(C)o1,-2,0,1,-1,-1,·
CCOC(=O)C1CCCN(c2c(N3CCN(C4CCCCC4)CC3)c(=O)c2=O)C1 (centres undefined),-2,-1,0,1,60*,6%
O=C(COc1ccccc1)Nc1cccc(-c2cn3cccnc3n2)c1,2,3,1,1,54*,8%

# Screens as filed in PubChem BioAssay.
